SMILES strings stand for the structures. Converted amounts (≈) assume the structure as drawn. The source made the active and inactive calls. The rule behind the calls is not given here.

For data set [1], the system named is Mus musculus. The data set is classed as functional, organism-based. Conditions: BALB/c, BaF3, dose 10.0 mg/kg, route po, time 14.0 day.
For data set [2], the system named is BaF3. The experiment in a line: Antiproliferative activity against mouse Ba/F3 cells stably expressing HiBiT-tagged wild type EML4-ALK variant 3 assessed as cell growth inhibition incubated for 72 hrs by CellTiter-Glo assay. The class given is functional. In a few lines: (§1)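 Ba/F3 cells stably expressing HiBiT-tagged EML4-ALK v3 (wild type or the named kinase-site mutant) were treated with compound for 72 h. Growth inhibition was reported as log GI50.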

Data set [3] deals with BaF3. The class given is functional. The settings on record: Mus musculus, BaF3, 336 h, route po, time 14 day, read-out: TGI.
Data set [4] relates to Erythrocyte. The experiment in a line: Hemolytic activity in human RBC assessed as hemolysis incubated for 45 mins by absorbance based microplate reader analysis. The class given is toxicity, cell-based. Conditions: 0.75 h.
Data set [5] concerns Erythrocyte. As to the kind of experiment: Hemolytic activity in mouse RBC assessed as hemolysis incubated for 45 mins by absorbance based microplate reader analysis. The class given is toxicity, cell-based. Conditions: 0.75 h.
Data set [6] is described as follows: Oral bioavailability in C57BL/J6 mouse at 10 mg/kg and measured upto 24 hrs by LC-MS/MS analysis. The class given is ADME, organism-based. Conditions: in vivo. The gist of the method:
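Mouse PK was run with both oral and intravenous dosing, with 10 mg/kg as the study dose. Oral bioavailability was derived from comparing the two routes.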

A short description of data set [7]: Plasma protein binding in human. The data set is classed as ADME, cell-free.
The subject of data set [8] is Mus musculus. The class given is functional, organism-based. Conditions: BALB/c, BaF3, dose 10.0 mg/kg, route po, time 14.0 day. The source holds these as a separate data set.
Data set [9] concerns HepG2. As to the kind of experiment: Induction of phospholipidosis in human HepG2 cells assessed as […] incubated for 48 hrs by Hoechst 33342 staining based imaging analysis. The data set is classed as toxicity, cell-based. Conditions: hepg2, 48 h.
Data set [10] deals with BaF3. The experiment in a line: Antiproliferative activity against mouse Ba/F3 cells stably expressing HiBiT-tagged EML4-ALK variant 3 C1156Y mutant assessed as cell growth inhibition incubated for 72 hrs by CellTiter-Glo assay. The data set is classed as functional. The gist of the method: as §1
In general terms: HiBiT is a short tag that completes a luciferase, so light tracks the accessible tagged protein.

Data set [11] in a line: Plasma protein binding in mouse. The data set is classed as ADME, cell-free.
In data set [12] the test system is HepG2. As to the kind of experiment: Cytotoxicity against human HepG2 cells assessed as reduction in cell viability incubated for 48 hrs by Hoechst 33342 staining based imaging analysis. The settings on record: hepg2, 48 h. The class given is toxicity.
Data set [13] is described as follows: Solubility of the compound in FeSSIF at pH 5.0 incubated for 24 hrs under shaking condition by UPLC-UV/HPLC-UV analysis. The data set is classed as physicochemical.
For data set [14], the system named is BaF3. The data set is classed as functional. The settings on record: Mus musculus, time 72 hrs.
Data set [15] relates to BaF3. The experiment in a line: Antiproliferative activity against mouse Ba/F3 cells stably expressing HiBiT-tagged EML4-ALK variant 3 G1202R mutant assessed as cell growth inhibition incubated for 72 hrs by CellTiter-Glo assay. The data set is classed as functional. In a few lines: as §1
A short description of data set [16]: Microsomal stability in human liver microsomes assessed as intrinsic clearance at 1 uM and measured upto 60 mins in presence of NADPH by LC-MS/MSC analysis. Conditions: read-out: CLH. The class given is ADME, Microsome.
The subject of data set [17] is BaF3. The data set is classed as functional. Conditions: Mus musculus, time 72 hrs. The source holds these as a separate data set.

Take `COc1cc(C2CCN(CC3CN(c4ccc5c(c4)C(=O)N(C4CCC(=O)NC4=O)C5=O)C3)CC2)c(C)cc1Nc1ncc(Cl)c(Nc2ccccc2S(=O)(=O)C(C)C)n1` (stereo not drawn): the outcome in the data set with Mus musculus [1] and in the data set on Mus musculus [8] was Active. Also, the GI50 in the data set with BaF3 [2] is 3.16 nM; in the data set with BaF3 [10] it was 19.9 nM; in the data set on BaF3 [14] it was 3.16 nM; with BaF3 [15] it was 19.9 nM; in the data set on BaF3 [17] (read-out: GI50), 10 nM; in the data set with BaF3 [17] (read-out: pGI50 (converted)), 10 nM. The inhibition in vivo at 10 mg/kg in the data set on BaF3 [3] is 33%. The Activity result with Erythrocyte [4] is listed as “Non-Toxic”; with Erythrocyte [5], “Non-Toxic”; in the data set on HepG2 [9] it was “Toxic”; with HepG2 [12] it was “Toxic”. The compound further had a F in data set [6] of 28%. The PPB in data set [7] and in data set [11] was above 99.9% each time. In addition, in data set [13], the thermodynamic solubility at 24 h was 122 µM (≈ 104 µg/mL). Moreover, in data set [16], the microsomal CLint at 1 µM was 8 µL/min/mg.

Broadly, the thermodynamic solubility is solubility found after equilibrating the solid with the medium.
